# In PubChem BioAssay AID588843 (Broad Institute, 2011):
# Records with an inconclusive call do not appear. The source made the active and inactive calls. How the calls were made is not given here.
# Tested on: ldlA CHO mSR-BI C384S, [3H]cholesterol efflux to HDL
# Test: cholesterol efflux inhibition via mutant SR-BI C384S, mechanism study for SR-BI HDL uptake inhibitor project, cell-based, ldlA CHO, [3H]cholesterol, single point, dry powder (AID 588843)
# Conditions: not given
# Method in brief: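 Material – ldlA CHO cells expressing Cys384S-mutant SR-BI, [3H]cholesterol-labelled · Medium – HEPES-buffered medium with 0.5% FAF-BSA · Probe or stimulus – unlabelled HDL as cholesterol acceptor, 100 µg/mL final · Times – 2-day [3H]cholesterol labelling, 1% FAF-BSA equilibration, 1-h pre-exposure, 2-h efflux · Detection – liquid scintillation counting of [3H]cholesterol in medium and cells · Read-out basis – medium [3H]cholesterol as % of cell-plus-medium total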
row,SMILES,outcome
1,CCOC(=O)N1CCC(NC(=O)c2ccc3c(c2)N(Cc2ccc(F)cc2)CCS3)CC1,active
2,O=C(Nc1ccc(-c2nc3cc(NC(=O)c4ccc(NC(=O)c5cccc6ccccc56)cc4)ccc3[nH]2)cc1)c1ccc(NC(=O)c2cccc3ccccc23)cc1,active

# Same assay, conditions: at 1 µM; stronger effect = lower value
row,SMILES,cholesterol efflux
1,O=C(Nc1cc(Cl)ccc1Cl)c1cc(Br)ccc1NS(=O)(=O)c1ccc(Cl)c([N+](=O)[O-])c1,20.5% (inactive)
2,O=C(Nc1ccc(-c2nc3ccc(NC(=O)c4ccccc4)cc3[nH]2)cc1)c1ccccc1,11.7%
3,CCn1c(COc2c(C)cccc2C)nnc1SCC(=O)N1CCN(c2ccccc2)CC1,17.1% (inactive)
4,COC(=O)c1cn(C(=O)c2cccc3ccccc23)c2ccccc12,19.2% (inactive)
5,COc1cccc(-c2csc(N3CCN(C(=S)Nc4cccc(Cl)c4)CC3)n2)c1,16.6% (inactive)
6,Cc1cc(C)c2c(c1)NC(c1cc3c(cc1Br)OCO3)C1CC=CC21 (centres undefined),19% (inactive)
7,Cc1cc(SC(C)C(=O)Nc2ncc(Cl)cc2Cl)nc2ccccc12 (centres undefined),15.5%
8,Cc1ccc2oc(-c3cccc(NC(=O)c4cc(-n5cnnc5)ccc4Cl)c3)nc2c1,19.7% (inactive)
9,Cc1cc(C)n(CC(=O)NC2CCCc3c2cnn3-c2ccc(C)c(C)c2)n1 (centres undefined),17.2% (inactive)
10,CC(OC(=O)c1cccc(NS(C)(=O)=O)c1)C(=O)Nc1ccc(N2CCOCC2)cc1 (centres undefined),10.3%
11,O=C(Nc1ccccc1Cl)c1ccccc1NS(=O)(=O)c1ccccc1,21% (inactive)
12,O=C(Nc1ccc(-c2nc3cc(NC(=O)c4ccccc4[N+](=O)[O-])ccc3o2)cc1)c1ccccc1[N+](=O)[O-],5.43%
13,CCOc1ccc(NC(=O)CN2CCN(CC(=O)Nc3cc(OC)cc(OC)c3)CC2)cc1,17.9% (inactive)
14,COc1ccc(-c2nnn(CC(=O)N(C3CCCCC3)C(C)C(=O)NC3CCCC3)n2)cc1OC (centres undefined),14.2%
15,Cc1ccc(-c2nnc(N3CCC(C)CC3)c3ccccc23)cc1C,20.5% (inactive)
16,CCOc1ccccc1/C=C/c1onc(C)c1S(=O)(=O)N1CCC(C(=O)NC(C)(C)C)CC1,7.29%
17,COc1ccc(OC)c(CCNC(=O)c2ccc3c(c2)N(Cc2ccc(F)cc2)CCS3)c1,16.9% (inactive)
18,CC(C)OCCCNC(=O)c1ccc(C2SCC(=O)N2Cc2ccco2)cc1 (centres undefined),18.9% (inactive)
19,O=C(Nc1ccc(Cl)cc1C(=O)c1ccc(Cl)cc1)c1cc(Br)ccc1NS(=O)(=O)c1ccc(Cl)cc1,21.7% (inactive)
20,COc1ccc([C@H]2CC(=O)C=C(c3cccc4c3sc3ccccc34)C2)cc1OC,18.7% (inactive)
21,O=C(Nc1cccc(NC(=O)c2cc([N+](=O)[O-])ccc2Cl)n1)c1cc([N+](=O)[O-])ccc1Cl,14.2%
22,Cc1cc(C(=O)C(C)OC(=O)C2=NNC(=O)CC2)c(C)n1-c1ccc(OC(F)F)cc1 (centres undefined),16.5% (inactive)
23,CCC(=O)N1CCc2cc(-c3csc(NC(=O)c4ccco4)n3)ccc21,9.04%
24,N#Cc1sc2nc(C3CC3)cc(-c3ccc(Cl)cc3)c2c1N,14.7%
25,O=C(Nc1cc(C(F)(F)F)ccc1Cl)c1ccccc1NS(=O)(=O)c1ccc(Cl)cc1,21.7% (inactive)
26,O=C(Nc1ccc(-c2nc3cc(NC(=O)c4ccccc4Cl)ccc3o2)cc1)c1ccccc1Cl,5.15%
27,Cc1ccccc1NC(=O)NCC1CCN(c2ccc(S(=O)(=O)N3CCOCC3)cc2)CC1,18.4% (inactive)

# Same assay, conditions: measured here: second test run; at 1 µM; stronger effect = lower value
row,SMILES,cholesterol efflux
1,CCOC(=O)N1CCC(NC(=O)c2ccc3c(c2)N(Cc2ccc(F)cc2)CCS3)CC1,7.46%
2,O=C(Nc1ccc(-c2nc3cc(NC(=O)c4ccc(NC(=O)c5cccc6ccccc56)cc4)ccc3[nH]2)cc1)c1ccc(NC(=O)c2cccc3ccccc23)cc1,7.85%
3,O=C(Nc1ccc(-c2nc3cc(NC(=O)c4ccccc4[N+](=O)[O-])ccc3o2)cc1)c1ccccc1[N+](=O)[O-],3.07%
4,COc1ccc(-c2nnn(CC(=O)N(C3CCCCC3)C(C)C(=O)NC3CCCC3)n2)cc1OC (centres undefined),7.04%
5,CCC(=O)N1CCc2cc(-c3csc(NC(=O)c4ccco4)n3)ccc21,7.93%
